Experimental data reported in ChEMBL document CHEMBL3232799, “Design, synthesis and biological evaluation of new 5-nitro benzimidazole derivatives as AT1 antagonists with anti-hypertension activities” (Bioorg Med Chem, 2014).
Activity calls are given as the source filed them. No cut-off for these calls is given here.

How the values were obtained:
[1] = test system: Rattus norvegicus; assay: Antihypertensive activity in spontaneous hypersensitive […] rat model assessed as reduction of blood pressure at 10 mg/kg, po measured after 4 to 5 hrs; format: functional
Procedure, shortened: (§1)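 Spontaneously hypertensive rats (250-300 g), randomized into groups of 10. Compound suspended in 0.5% sodium carboxymethyl cellulose, oral dosing at 5 and 10 mg/kg; vehicle-only negative control and losartan 10 mg/kg positive control. Mean blood pressure recorded under sodium pentobarbital anesthesia (40 mg/kg, i.p.). Significance versus control at p < 0.05 or 0.01.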

[2] = test system: Rattus norvegicus; assay: Antihypertensive activity in spontaneous hypersensitive […] rat model assessed as duration of reduction of blood pressure at 5 to 10 mg/kg, po; format: functional; conditions: dose mg/kg 5-10; procedure, shortened: as §1
[3] = test system: Rattus norvegicus; assay: Antihypertensive activity in spontaneous hypersensitive […] rat model assessed as reduction of blood pressure at 5 mg/kg, po measured after 4 to 5 hrs; format: functional; procedure, shortened: as §1
[4] = test system: Rattus norvegicus; assay: Antihypertensive activity in renal hypersensitive Sprague-Dawley rat model assessed as reduction of blood pressure at 5 to 10 mg/kg, po measured for 1 to 24 hrs; format: functional, organism-based
Procedure, shortened: (§2)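 Renal hypertension induced in Sprague-Dawley rats (250-350 g) by complete ligation of the left renal artery under sodium pentobarbital (40 mg/kg); rats with SBP above 160 mmHg used. Groups of 10. Compound suspended in 0.5% sodium carboxymethyl cellulose and given orally at 5 and 10 mg/kg; vehicle control and losartan 10 mg/kg. Mean blood pressure measured under pentobarbital (40 mg/kg, i.p.) anesthesia.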

[5] = Displacement of [125I]-angiotensin 2 from angiotensin AT1 receptor in VSMC of Sprague-Dawley rat thoracic aorta after 60 mins by gamma-counting; format: tissue-based
Procedure, shortened: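 VSMCs explant-cultured from SD rat thoracic aorta (collagenase digestion, DMEM + 15% FBS), passages 3-7. Cells incubated with 0.1 nM 125I-angiotensin II plus compound (final 1e-6 to 1e-12 M), 60 min, 37°C. Nonspecific binding defined with 1 µM AII. Cells washed with PBS, lysed in 0.1 M NaOH, gamma-counted. IC50 from regression of displacement curves; Ki = IC50/(1+[L]/Kd).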

[6] = test system: Rattus norvegicus; assay: Antihypertensive activity in spontaneous hypersensitive […] rat model assessed as reduction of blood pressure at 10 mg/kg, po measured for 1 to 24 hrs; format: functional; procedure, shortened: as §1
[7] = test system: Rattus norvegicus; assay: Antihypertensive activity in renal hypersensitive Sprague-Dawley rat model assessed as reduction of blood pressure at 10 mg/kg, po measured for 1 to 24 hrs; format: functional, organism-based; design: dose 10 mg/kg; procedure, shortened: as §2
[8] = test system: Rattus norvegicus; assay: Antihypertensive activity in spontaneous hypersensitive […] rat model assessed as reduction of blood pressure at <5 to 10 mg/kg, po measured for 1 to 24 hrs; format: functional, organism-based; design: dose 10 mg/kg; procedure, shortened: as §1

Row | Structure (SMILES) | Activity [1] | Time [2] | Activity [3] | Activity [4] | IC50 [5] | Ki [5] | Activity [6] | Activity [7] | Activity [8]
1 | CCCCc1nc2cc([N+](=O)[O-])ccc2n1Cc1cccc2c1ccn2-c1ccccc1C(=O)O | 41 mmHg | 24 h | 30 mmHg | Active | 1.03 nM | 0.97 nM | – | – | –
2 | CCc1nc2cc([N+](=O)[O-])ccc2n1Cc1cccc2c1ccn2-c1ccccc1C(=O)O | – | – | – | – | 4.12 nM | 3.04 nM | 30 mmHg | Active | –
3 | CCCc1nc2cc([N+](=O)[O-])ccc2n1Cc1ccc2c(ccn2-c2ccccc2C(=O)O)c1 | – | – | – | – | 3.32 nM | 2.22 nM | 28 mmHg | Active | –
4 | CCCCCc1nc2cc([N+](=O)[O-])ccc2n1Cc1cccc2c1ccn2-c1ccccc1C(=O)O | – | – | – | inactive | 15.7 nM | 13.4 nM | – | – | inactive
5 | CCCCc1nc2cc([N+](=O)[O-])ccc2n1Cc1ccc2c(ccn2-c2ccccc2C(=O)O)c1 | – | – | – | – | 5.11 nM | 4.89 nM | 32 mmHg | Active | –
6 | CCCc1nc2cc([N+](=O)[O-])ccc2n1Cc1cccc2c1ccn2-c1ccccc1C(=O)O | – | – | – | inactive | 5.43 nM | 4.23 nM | – | – | inactive
7 | CCCCc1nc(Cl)c(CO)n1Cc1ccc(-c2ccccc2-c2nnn[nH]2)cc1 [LOSARTAN] | – | – | – | – | 3.54 nM | 2.53 nM | 31 mmHg | Active | –
